Assay [1] deals with Rattus norvegicus. Put plainly: Antithrombotic activity in Wistar rat arterioveinos cannula model assessed as reduction of thrombus weight at 1 umol/kg, iv. The format is functional. A digest of the protocol:
(§1)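 Male Wistar rats, 250–300 g. Agents were dissolved in NS and kept on ice. Heparin sodium was injected into a thread-containing polyethylene cannula, then NS or agent was injected intravenously. The cannula joined the right carotid artery to the left jugular vein, and blood flowed through it for 15 min. Wet thrombus weight on the thread was recorded as mean ± SD, n = 12.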

The nature of assay [2]: Antiplatelet aggregation activity against platelet-activating factor-induced pig platelet aggregation after 5 mins by aggregometer. It counts as functional, cell-based. As to conditions: Sus scrofa. In a few lines:
(§2)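 Pig blood from six pigs was spun at 1000 rpm for 10 min to give PRP, then at 1500g for 10 min to give PPP. PRP was adjusted to 2 × 10⁸ platelets/mL with autologous PPP. Test agent or NS was added at final 100 µM–1 nM. Agonists were at final concentrations of ADP 10 µM, AA 350 µM, PAF 0.1 µM and thrombin 0.1 U/mL. Light-transmission peak was read at 37 °C over 5 min, in sextuplicate. IC50 was taken from the concentration–inhibition curve.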

The nature of assay [3]: Antiplatelet aggregation activity against arachidonic acid-induced pig platelet aggregation after 5 mins by aggregometer. The format is functional, cell-based. Conditions: Sus scrofa. A digest of the protocol: as §2
Assay [4] is described as follows: Antiplatelet aggregation activity against ADP-induced pig platelet aggregation after 5 mins by aggregometer. It counts as functional, cell-based. Conditions: Sus scrofa. A digest of the protocol: as §2
Assay [5] in a line: Antiplatelet aggregation activity against thrombin-induced pig platelet aggregation after 5 mins by aggregometer. The format is functional, cell-based. As to conditions: Sus scrofa. In a few lines:
as §2

In assay [6] the test system is Platelet. The assay is described as follows: Ratio of IC50 for arachidonic acid-induced pig platelet aggregation to IC50 for ADP-induced pig platelet aggregation. The format is functional, Sus scrofa. A digest of the protocol: (§3)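 Fold ratios of IC50 values. Each IC50 came from pig PRP (2 × 10⁸ platelets/mL) light-transmission aggregometry at 37 °C for 5 min, in sextuplicate, with final ADP 10 µM, AA 350 µM, PAF 0.1 µM or thrombin 0.1 U/mL.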

The test system of assay [7] is Platelet. Put plainly: Ratio of IC50 for platelet-activating factor-induced pig platelet aggregation to IC50 for ADP-induced pig platelet aggregation. The format is functional, Sus scrofa. A digest of the protocol:
as §3

In assay [8] the test system is Platelet. The assay is described as follows: Ratio of IC50 for thrombin-induced pig platelet aggregation to IC50 for ADP-induced pig platelet aggregation. The format is functional, Sus scrofa. In a few lines:
as §3

Assay [9] relates to Platelet. The assay is described as follows: Ratio of TCCA IC50 to compound IC50 for ADP-induced pig platelet aggregation. It counts as functional, Sus scrofa. In a few lines: as §3
The subject of assay [10] is Rattus norvegicus. The assay is described as follows: Antithrombotic activity in Wistar rat arterioveinos cannula model assessed as reduction of thrombus weight at 100 nmol/kg, iv. The format is functional. A digest of the protocol: as §1
Assay [11] relates to Rattus norvegicus. Put plainly: Antithrombotic activity in Wistar rat arterioveinos cannula model assessed as reduction of thrombus weight at 10 nmol/kg, iv. It counts as functional. In a few lines:
as §1

Assay [12] concerns Rattus norvegicus. The assay is described as follows: Antithrombotic activity in Wistar rat arterioveinos cannula model assessed as reduction of thrombus weight at 1 nmol/kg, iv. The format is functional. In a few lines: as §1
In assay [13] the test system is Rattus norvegicus. Put plainly: Antithrombotic activity in Wistar rat arterioveinos cannula model assessed as reduction of thrombus weight at 100 nmol/kg, po. The format is functional. In a few lines:
(§4)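 Male Wistar rats received agent in NS, or NS alone, orally. Blood then passed from the right carotid artery to the left jugular vein through a thread-containing polyethylene cannula for 15 min. Wet thrombus weight was reported as mean ± SD, n = 12.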

The subject of assay [14] is Rattus norvegicus. Put plainly: Antithrombotic activity in Wistar rat arterioveinos cannula model assessed as reduction of thrombus weight at 167 umol/kg, po. It counts as functional. A digest of the protocol:
as §4

For assay [15], the system named is Rattus norvegicus. Put plainly: Antithrombotic activity in Wistar rat arterioveinos cannula model assessed as reduction of thrombus weight at 167 umol/kg, iv. The format is functional. In a few lines:
as §1

Assay [16] can be described thus: Antiplatelet aggregation activity against collagen-induced platelet. It counts as functional, cell-based.
Assay [17] relates to Rattus norvegicus. Put plainly: Antithrombotic activity in Wistar rat arterioveinos cannula model assessed as reduction of thrombus weight at 5 umol/kg, iv. The format is functional. A digest of the protocol:
as §1

Experimental findings from ChEMBL document CHEMBL1156185, “A class of 3S-2-aminoacyltetrahydro-beta-carboline-3-carboxylic acids: their facile synthesis, inhibition for platelet activation, and high in vivo anti-thrombotic potency” (J Med Chem, 2010) are described below.

Where a name gives a salt, the structure may show the parent alone. A value given as a limit tells only on which side of the number the result lay.

For orientation: IC50 means the concentration that gives 50% inhibition. Take `CC(C)C[C@H](N)C(=O)N1Cc2[nH]c3ccccc3c2C[C@H]1C(=O)O`: in assay [1], the Activity is reported as 10.55 mg. Besides, the 50% inhibitory concentration (IC50) in assay [2] is 0.0169 µM; in [3], 0.0268 µM; in [4] it was 0.0087 µM; in assay [5], 0.0341 µM. The Ratio IC50 in assay [6] was determined as 3.1; in [7] it was 1.9; in [8], 3.9; in assay [9] it was 81. In assay [10], the Thrombus weight was 25.26 mg.

With `CSCC[C@H](N)C(=O)N1Cc2[nH]c3ccccc3c2C[C@H]1C(=O)O`, the Activity in assay [11] came to 17.67 mg; in assay [12], 22.59 mg; in assay [13], 13.49 mg. Besides, the IC50 in assay [2] came to 0.0124 µM; in [3] it was 0.0235 µM; in [4], 0.0065 µM; in assay [5], 0.0253 µM. Moreover, the Ratio IC50 is 3.6 in [6], 1.9 in assay [7], 3.9 in assay [8] and 108 in [9]. Also, in assay [10], the Thrombus weight turned out to be 13 mg.

As to `CC(=O)Oc1ccccc1C(=O)O` [ASPIRIN], the Activity in assay [14] turned out to be 17.9 mg; in assay [15], 15.21 mg.

In [16], `Cc1nccc2c1[nH]c1cc(O)ccc12` [HARMOL HYDROCHLORIDE] gave an IC50 above 130 µM.

Consider `COc1ccc2c(c1)[nH]c1c(C)nccc12` [HARMINE], for which, in assay [16], the IC50 was above 130 µM.

With `CC[C@H](C)[C@H](N)C(=O)N1Cc2[nH]c3ccccc3c2C[C@H]1C(=O)O`, the Activity worked out at 18.12 mg in assay [11], 25.43 mg in assay [12] and 13.88 mg in assay [13]. Besides, the IC50 is 0.0126 µM in assay [2], 0.0239 µM in [3], 0.00656 µM in assay [4] and 0.027 µM in assay [5]. Moreover, the Ratio IC50 in assay [6] is 3.6; in assay [7] it was 1.9; in assay [8], 4.1; in assay [9] it was 107. Also, the Thrombus weight in assay [10] was 13.74 mg.

Compound `CC1=NCCc2c1[nH]c1cc(O)ccc21` [HARMALOL] yielded an IC50 in [16] above 130 µM.

For the compound `O=C(O)[C@@H]1Cc2c([nH]c3ccccc23)CN1` [CYCLOMETHYLTRYPTOPHAN], the 50% inhibitory concentration (IC50) in [2] came out at 0.752 µM; in assay [3], 0.866 µM; in assay [4], 0.701 µM; in assay [5], 0.982 µM. The Activity in [17] amounted to 18.79 mg.
